Test results as given in ChEMBL document CHEMBL5724801, “EUbOPEN Chemogenomics Library - Multiplex” (2024).
Several values for one entry are separate records, joined by “and”; a condition that tells them apart may be missing. Equal values may be shown once.

Columns and labels:
U2OS = test: Multiplex assay against U2OS; assay type: toxicity, cell-based; settings: human
Method in brief: (§1)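 Imaging took place on a CQ1 microscope at 37°C and 5% CO2 once compound had been added to live cells stained at seeding with Hoechst33342, BioTracker Green Microtubule Cytoskeleton Dye, MitoTracker Red and Annexin V Alexa Fluor 680. CellPathfinder machine-learning gating classed cells as Hoechst high-intensity objects or normal cells, classed normal cells as having healthy, pyknosed or fragmented nuclei, and classed pyknosed cells as mitotic or apoptotic. Tubulin, mitochondrial-mass and membrane-permeability phenotypes are per cents of the healthy-nucleus cells.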

HEK-293T = test: Multiplex assay against HEK293T; assay type: toxicity, cell-based; settings: human; method in brief: as §1
[1] = 12 h, 1 µM, compound concentration 1 uM
[2] = 12 h, 10 µM, compound concentration 10 uM
[3] = 24 h, 1 µM, compound concentration 1 uM
[4] = 24 h, 10 µM, compound concentration 10 uM
[5] = 48 h, 1 µM, compound concentration 1 uM
[6] = 48 h, 10 µM, compound concentration 10 uM

SMILES: O=S(=O)(c1ccccc1)c1cnc2c(N3CCNCC3)cccc2c1 [INTEPIRDINE]
- Population Apoptotic (%) (U2OS; [1]): 76% and 70%
- Population Fragmented Nuclei (%) (U2OS; [1]): 23% and 17%
- Population Healthy Nuclei (%) (U2OS; [1]): 68% and 71%
- Population Hoechst High Intensity Objects (%) (U2OS; [1]): 1% and 0%
- Population Membrane Permeable-Phenotype (%) (U2OS; [1]): 6% and 7%
- Population Mitochondria Different-Phenotype (%) (U2OS; [1]): 3% and 6%
- Population Mitotic Cells (%) (U2OS; [1]): 23% and 30%
- Population Normal (%) (U2OS; [1]): 98% and 100%
- Population Pyknosed Nuclei (%) (U2OS; [1]): 7% and 11%
- Population Tubulin-Different-Phenotype (%) (U2OS; [1]): 4% and 7%
- Population Apoptotic (%) (U2OS; [2]): 58% and 85%
- Population Fragmented Nuclei (%) (U2OS; [2]): 25% and 10%
- Population Healthy Nuclei (%) (U2OS; [2]): 61% and 79%
- Population Hoechst High Intensity Objects (%) (U2OS; [2]): 3% and 2%
- Population Membrane Permeable-Phenotype (%) (U2OS; [2]): 23% and 12%
- Population Mitochondria Different-Phenotype (%) (U2OS; [2]): 11% and 13%
- Population Mitotic Cells (%) (U2OS; [2]): 41% and 14%
- Population Normal (%) (U2OS; [2]): 96% and 97%
- Population Pyknosed Nuclei (%) (U2OS; [2]): 12% and 10%
- Population Tubulin-Different-Phenotype (%) (U2OS; [2]): 14% and 10%
- Total Cell Count (U2OS; [2]): 204 and 139
- Population Apoptotic (%) (U2OS; [3]): 80% and 69%
- Population Fragmented Nuclei (%) (U2OS; [3]): 22% and 14%
- Population Healthy Nuclei (%) (U2OS; [3]): 67% and 73%
- Population Hoechst High Intensity Objects (%) (U2OS; [3]): 2% and 0%
- Population Membrane Permeable-Phenotype (%) (U2OS; [3]): 7% and 3%
- Population Mitochondria Different-Phenotype (%) (U2OS; [3]): 2% and 3%
- Population Mitotic Cells (%) (U2OS; [3]): 19% and 30%
- Population Normal (%) (U2OS; [3]): 97% and 99%
- Population Pyknosed Nuclei (%) (U2OS; [3]): 9% and 12%
- Population Tubulin-Different-Phenotype (%) (U2OS; [3]): 4% and 1%
- Total Cell Count (U2OS; [3]): 319 and 108
- Population Apoptotic (%) (U2OS; [4]): 72% and 77%
- Population Fragmented Nuclei (%) (U2OS; [4]): 23% and 10%
- Population Healthy Nuclei (%) (U2OS; [4]): 60% and 77%
- Population Hoechst High Intensity Objects (%) (U2OS; [4]): 3% and 0%
- Population Membrane Permeable-Phenotype (%) (U2OS; [4]): 17% and 10%
- Population Mitochondria Different-Phenotype (%) (U2OS; [4]): 14% and 17%
- Population Mitotic Cells (%) (U2OS; [4]): 27% and 22%
- Population Normal (%) (U2OS; [4]): 96% and 99%
- Population Pyknosed Nuclei (%) (U2OS; [4]): 16% and 11%
- Population Tubulin-Different-Phenotype (%) (U2OS; [4]): 10% and 6%
- Total Cell Count (U2OS; [4]): 233 and 156
- Population Apoptotic (%) (U2OS; [5]): 89% and 76%
- Population Fragmented Nuclei (%) (U2OS; [5]): 15% and 13%
- Population Healthy Nuclei (%) (U2OS; [5]): 70% and 68%
- Population Hoechst High Intensity Objects (%) (U2OS; [5]): 3%
- Population Membrane Permeable-Phenotype (%) (U2OS; [5]): 6% and 3%
- Population Mitochondria Different-Phenotype (%) (U2OS; [5]): 4% and 2%
- Population Mitotic Cells (%) (U2OS; [5]): 10% and 23%
- Population Normal (%) (U2OS; [5]): 96%
- Population Pyknosed Nuclei (%) (U2OS; [5]): 14% and 18%
- Population Tubulin-Different-Phenotype (%) (U2OS; [5]): 4% and 2%
- Total Cell Count (U2OS; [5]): 416 and 148
- Population Apoptotic (%) (U2OS; [6]): 78% and 95%
- Population Fragmented Nuclei (%) (U2OS; [6]): 22% and 13%
- Population Healthy Nuclei (%) (U2OS; [6]): 59% and 75%
- Population Hoechst High Intensity Objects (%) (U2OS; [6]): 4% and 2%
- Population Membrane Permeable-Phenotype (%) (U2OS; [6]): 15% and 10%
- Population Mitochondria Different-Phenotype (%) (U2OS; [6]): 7% and 12%
- Population Normal (%) (U2OS; [6]): 95% and 97%
- Population Pyknosed Nuclei (%) (U2OS; [6]): 17% and 11%
- Population Tubulin-Different-Phenotype (%) (U2OS; [6]): 6% and 4%
- Total Cell Count (U2OS; [6]): 302 and 201
- Population Apoptotic (%) (HEK-293T; [1]): 40% and 50%
- Population Fragmented Nuclei (%) (HEK-293T; [1]): 7%
- Population Healthy Nuclei (%) (HEK-293T; [1]): 80% and 74%
- Population Hoechst High Intensity Objects (%) (HEK-293T; [1]): 7% and 10%
- Population Membrane Permeable-Phenotype (%) (HEK-293T; [1]): 0%
- Population Mitochondria Different-Phenotype (%) (HEK-293T; [1]): 54% and 69%
- Population Mitotic Cells (%) (HEK-293T; [1]): 60% and 50%
- Population Normal (%) (HEK-293T; [1]): 92% and 89%
- Population Pyknosed Nuclei (%) (HEK-293T; [1]): 12% and 17%
- Population Tubulin-Different-Phenotype (%) (HEK-293T; [1]): 43% and 23%
- Total Cell Count (HEK-293T; [1]): 403 and 336
- Population Apoptotic (%) (HEK-293T; [2]): 51% and 46%
- Population Fragmented Nuclei (%) (HEK-293T; [2]): 8% and 4%
- Population Healthy Nuclei (%) (HEK-293T; [2]): 72% and 79%
- Population Hoechst High Intensity Objects (%) (HEK-293T; [2]): 10% and 7%
- Population Membrane Permeable-Phenotype (%) (HEK-293T; [2]): 0%
- Population Mitochondria Different-Phenotype (%) (HEK-293T; [2]): 70% and 76%
- Population Mitotic Cells (%) (HEK-293T; [2]): 48% and 53%
- Population Normal (%) (HEK-293T; [2]): 89% and 92%
- Population Pyknosed Nuclei (%) (HEK-293T; [2]): 18% and 15%
- Population Tubulin-Different-Phenotype (%) (HEK-293T; [2]): 58% and 50%
- Total Cell Count (HEK-293T; [2]): 326 and 349
- Population Apoptotic (%) (HEK-293T; [3]): 28% and 58%
- Population Fragmented Nuclei (%) (HEK-293T; [3]): 6% and 7%
- Population Healthy Nuclei (%) (HEK-293T; [3]): 80% and 85%
- Population Hoechst High Intensity Objects (%) (HEK-293T; [3]): 5%
- Population Membrane Permeable-Phenotype (%) (HEK-293T; [3]): 0%
- Population Mitochondria Different-Phenotype (%) (HEK-293T; [3]): 35% and 43%
- Population Mitotic Cells (%) (HEK-293T; [3]): 71% and 41%
- Population Normal (%) (HEK-293T; [3]): 94%
- Population Pyknosed Nuclei (%) (HEK-293T; [3]): 12% and 7%
- Population Tubulin-Different-Phenotype (%) (HEK-293T; [3]): 26% and 14%
- Total Cell Count (HEK-293T; [3]): 530 and 416
